Active and inactive are the calls of the source. The calls are words filed in the database; no cut-off is given here.
What was measured:
[1] = tested on: Enterococcus faecium; assay: Antibacterial activity against Enterococcus faecium ATCC 27270 after 24 hrs by microtitre broth dilution method; assay type: functional; details: ATCC 27270, 24 h
[2] = tested on: Pseudomonas aeruginosa; assay: Antibacterial activity against Pseudomonas aeruginosa ATCC 27853 after 24 hrs by microtitre broth dilution method; assay type: functional; details: ATCC 27853, 24 h
[3] = tested on: Pseudomonas aeruginosa; assay: Antibacterial activity against multidrug/extremely drug-resistant/colistin-susceptible Pseudomonas aeruginosa isolate 100036; assay type: functional
[4] = tested on: Pseudomonas aeruginosa; assay: Antibacterial activity against multidrug/extremely drug-resistant/colistin-susceptible Pseudomonas aeruginosa isolate 101885; assay type: functional
[5] = tested on: Pseudomonas aeruginosa; assay: Antibacterial activity against multidrug/extremely drug-resistant/colistin-susceptible Pseudomonas aeruginosa isolate 259-96918; assay type: functional
[6] = tested on: Pseudomonas aeruginosa; assay: Antibacterial activity against multidrug/extremely drug-resistant/colistin-susceptible Pseudomonas aeruginosa isolate 260-97103; assay type: functional
[7] = tested on: Pseudomonas aeruginosa; assay: Antibacterial activity against multidrug/extremely drug-resistant/colistin-susceptible Pseudomonas aeruginosa isolate 264-104354; assay type: functional
[8] = tested on: Pseudomonas aeruginosa; assay: Antibacterial activity against pandrug-resistant Pseudomonas aeruginosa isolate 101243; assay type: functional
[9] = tested on: Pseudomonas aeruginosa; assay: Antibacterial activity against Pseudomonas aeruginosa PAO1; assay type: functional
[10] = tested on: Pseudomonas aeruginosa; assay: Antibacterial activity against multidrug-resistant/tobramycin-susceptible Pseudomonas aeruginosa isolate 86067; assay type: functional
[11] = tested on: Pseudomonas aeruginosa; assay: Antibacterial activity against multidrug-resistant/tobramycin-susceptible Pseudomonas aeruginosa isolate 86141; assay type: functional
[12] = tested on: Pseudomonas aeruginosa; assay: Antibacterial activity against multidrug-resistant/tobramycin-susceptible Pseudomonas aeruginosa isolate 79199; assay type: functional
[13] = tested on: Pseudomonas aeruginosa; assay: Antibacterial activity against multidrug-resistant/tobramycin-susceptible Pseudomonas aeruginosa isolate 85322; assay type: functional
[14] = tested on: Escherichia coli; assay: Antibacterial activity against of wild-type Escherichia coli isolate 79768; assay type: functional
[15] = tested on: Escherichia coli; assay: Antibacterial activity against fluoroquinolone resistant Escherichia coli isolate 87164 harboring beta-lactamase CTX-M-15/TEM-1; assay type: functional
[16] = tested on: Escherichia coli; assay: Antibacterial activity against fluoroquinolone resistant Escherichia coli isolate 88273 harboring beta-lactamase CTX-M-15/TEM-1/OXA-1; assay type: functional
[17] = tested on: Escherichia coli; assay: Antibacterial activity against fluoroquinolone resistant Escherichia coli isolate 90789 harboring beta-lactamase KPC-3/TEM-1; assay type: functional
[18] = tested on: Escherichia coli; assay: Antibacterial activity against fluoroquinolone resistant Escherichia coli isolate 92756 harboring beta-lactamase CTX-M-14/TEM-1; assay type: functional
[19] = tested on: Escherichia coli; assay: Antibacterial activity against fluoroquinolone resistant Escherichia coli isolate ECMH01 harboring beta-lactamase NDM-1; assay type: functional
[20] = tested on: Acinetobacter baumannii; assay: Antibacterial activity against fluoroquinolone resistant Acinetobacter baumannii isolate ABO30; assay type: functional
[21] = Toxicity in Galleria mellonella upto 96 hrs
Summary of the method: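 Tolerability test in Galleria mellonella larvae, injected with doses up to a maximum of 600 mg/kg.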

[22] = tested on: Pseudomonas aeruginosa; assay: Antibacterial activity against extremely drug-resistant Pseudomonas aeruginosa isolate 104354 infected in Galleria mellonella assessed as larvae survival administered as single dose measured after 24 to 96 hrs; assay type: functional
Summary of the method: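 Galleria mellonella larvae were infected with 10^6 CFU of XDR P. aeruginosa #104354, resistant to all antipseudomonal classes except colistin. A single injected drug dose was given 2 h post-infection: 50 mg/kg with survival read at 24 h, or 75 mg/kg with survival read at 96 h. Controls were infected untreated larvae and PBS-injected larvae. Two independent experiments of 15 larvae each (n = 30).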

[23] = tested on: Pseudomonas aeruginosa; assay: Antibacterial activity against Pseudomonas aeruginosa PAO1 assessed as outer membrane permeabilization by measuring increase in 1-N-phenylnaphthylamine measured […] for 4.5 mins by fluorescence assay; assay type: functional
Summary of the method: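 PAO1 cells received NPN, then the test agent at 50, 32, 16 or 8 µg/mL, added at 120 s. Colistin at 5 µg/mL was the positive control. Uptake was followed as NPN fluorescence. The assay was run in triplicate, and each point is the mean of three determinations ± SEM.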

[24] = tested on: Pseudomonas aeruginosa; assay: Antibacterial activity against Pseudomonas aeruginosa PAO1 assessed as fractional inhibitory concentration index after 18 hrs in presence of vancomycin by checkerboard method; assay type: functional
Summary of the method: (§1)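 Checkerboard combinations of the hybrid with each partner antibiotic were tested against P. aeruginosa PAO1. Interaction is expressed as the fractional inhibitory concentration (FIC) index: ≤0.5 means synergy, 1–2 no interaction, ≥4 antagonism.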

[25] = tested on: Pseudomonas aeruginosa; assay: Antibacterial activity against Pseudomonas aeruginosa PAO1 assessed as fractional inhibitory concentration index after 18 hrs in presence of moxifloxacin by checkerboard method; assay type: functional; summary of the method: as §1
[26] = tested on: Pseudomonas aeruginosa; assay: Antibacterial activity against Pseudomonas aeruginosa PAO1 assessed as fractional inhibitory concentration index after 18 hrs in presence of ceftazidime by checkerboard method; assay type: functional; summary of the method: as §1
[27] = tested on: Pseudomonas aeruginosa; assay: Antibacterial activity against Pseudomonas aeruginosa PAO1 assessed as fractional inhibitory concentration index after 18 hrs in presence of colistin by checkerboard method; assay type: functional; summary of the method: as §1
[28] = tested on: Pseudomonas aeruginosa; assay: Potentiation of ciprofloxacin induced antibacterial activity against multidrug/extremely drug-resistant Pseudomonas aeruginosa isolate PA262-101856 assessed as ciprofloxacin MIC at <= […] ug/ml (reference value: […] to […] ug/ml); assay type: functional
[29] = tested on: Pseudomonas aeruginosa; assay: Potentiation of moxifloxacin induced antibacterial activity against multidrug/extremely drug-resistant Pseudomonas aeruginosa isolate PA264-104354 assessed as moxifloxacin MIC at <= […] ug/ml (reference value: […] to […] ug/ml); assay type: functional
[30] = tested on: Pseudomonas aeruginosa; assay: Antibacterial activity against multidrug/extremely drug-resistant Pseudomonas aeruginosa isolate PA259-96918 in presence of <= 4 ug/ml of ciprofloxacin (reference value: 2 ug/ml); assay type: functional
[31] = tested on: Pseudomonas aeruginosa; assay: Antibacterial activity against multidrug/extremely drug-resistant/Pseudomonas aeruginosa isolate PA260-97103 in presence of <= 4 ug/ml of ciprofloxacin (reference value: 1 ug/ml); assay type: functional
[32] = tested on: Pseudomonas aeruginosa; assay: Antibacterial activity against multidrug/extremely drug-resistant Pseudomonas aeruginosa isolate PA264-104354 in presence of <= 4 ug/ml of ciprofloxacin (reference value: 4 ug/ml); assay type: functional
[33] = tested on: Pseudomonas aeruginosa; assay: Antimotility activity against Pseudomonas aeruginosa PAO1 assessed as reduction in flagellum-dependent swimming motility after 20 hrs; assay type: functional
Summary of the method: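 Swim plates (0.3% agar, dried and set for 60 min) were inoculated with PAO1 at OD600 1.0, with or without 0.25 µg/mL test agent. Plates were imaged after 20 h at 37 °C.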

[34] = tested on: Pseudomonas aeruginosa; assay: Antimicrobial activity against Pseudomonas aeruginosa PAO200; assay type: functional
Summary of the method: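 MIC (µg/mL) determined in PAO200, a PAO1-derived MexAB-OprM deletion strain used to assess efflux effects.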

[35] = Selectivity ratio of MIC for Pseudomonas aeruginosa PAO1 to MIC for Pseudomonas aeruginosa PAO750; assay type: functional
Summary of the method: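 MICs were measured in PAO1 and in PAO750. PAO750 is a PAO1 derivative lacking the MexAB-OprM, MexCD-OprJ, MexEF-OprN, MexJK and MexXY efflux pumps and the outer membrane protein OpmH.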

[36] = tested on: Pseudomonas aeruginosa; assay: Induction of outer membrane permeabilization in Pseudomonas aeruginosa PAO1 assessed as accumulation of propidium iodide at 8 ug/ml after 3 to 4 hrs by fluorescence microscopy; assay type: functional
Summary of the method: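 PAO1 cells were treated with 8 µg/mL for 3 h at 37 °C, then stained with the membrane-impermeable nucleic-acid dye propidium iodide. Fluorescence microscopy and DIC imaging were compared against untreated cells.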

[37] = Inhibition of Pseudomonas aeruginosa DNA gyrase A assessed as inhibition of DNA supercoiling using PBR322 DNA as substrate after 30 mins by SYBR Gold staining based agarose gel electrophoresis

SMILES: COc1c(N2C[C@@H]3CCCN(CCCCCCCCCCCCO[C@@H]4[C@@H](O[C@H]5O[C@H](CO)[C@@H](O)[C@H](N)[C@H]5O)[C@H](N)C[C@H](N)[C@H]4O[C@H]4O[C@H](CN)[C@@H](O)C[C@H]4N)[C@@H]3C2)c(F)cc2c(=O)c(C(=O)O)cn(C3CC3)c12.Cl.Cl.Cl.Cl.Cl
- MIC [1]: 16 mg/L
- MIC [2]: 4 mg/L
- MIC [3]: 8 mg/L
- MIC [4]: 8 mg/L
- MIC [5]: 2 mg/L
- MIC [6]: 1 mg/L
- MIC [7]: 4 mg/L
- MIC [8]: 8 mg/L
- MIC [9]: 4 mg/L
- MIC [10]: 4 mg/L
- MIC [11]: 4 mg/L
- MIC [12]: 8 mg/L
- MIC [13]: 8 mg/L
- MIC [14]: ≤ 2 mg/L
- MIC [15]: ≥ 64 mg/L
- MIC [16]: ≥ 64 mg/L
- MIC [17]: ≥ 64 mg/L
- MIC [18]: ≥ 64 mg/L
- MIC [19]: ≥ 64 mg/L
- MIC [20]: 8 to 64 mg/L
- MTD at 96 h [21]: 600 mg/kg
- Activity [22]: Dose-dependent effect
- Activity [23]: Dose-dependent effect
- fractional inhibitory concentration index (FICI) [24]: 0.26
- fractional inhibitory concentration index (FICI) [25]: 0.18
- fractional inhibitory concentration index (FICI) [26]: 0.37
- fractional inhibitory concentration index (FICI) [27]: 0.37
- MIC [28]: 1 mg/L
- MIC [29]: 1 mg/L
- MIC [30]: < 0.5 mg/L
- MIC [31]: < 0.25 mg/L
- MIC [32]: < 0.5 mg/L
- Activity [33]: Dose-dependent effect
- MIC [34]: 4 mg/L
- Selectivity ratio [35]: 8
- Activity [36]: Active
- IC50 [37]: 54.7 µM

From ChEMBL document CHEMBL3856229, “Hybrid Antibiotic Overcomes Resistance in P. aeruginosa by Enhancing Outer Membrane Penetration and Reducing Efflux” (J Med Chem, 2016)
